This is a sample that favours compounds with a hit; in the whole collection about 2.8% have one here.
EP2 modulator = modulators of human EP2 prostaglandin E2 receptor; induction, % at 25 µM; 260,000 compounds, 0.83% hits; EP2-expressing cells, cAMP HTRF FRET, PGE2 co-stimulation; AID 940;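 active = compounds whose cAMP rise, as percent of the full-agonist control response, exceeds 60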;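 note: rat C6 glioma line stably carrying human EP2 under a CMV promoter; the protocol text gives 20 µM as final concentration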
Target sequence (P43116 whole entry, looked up): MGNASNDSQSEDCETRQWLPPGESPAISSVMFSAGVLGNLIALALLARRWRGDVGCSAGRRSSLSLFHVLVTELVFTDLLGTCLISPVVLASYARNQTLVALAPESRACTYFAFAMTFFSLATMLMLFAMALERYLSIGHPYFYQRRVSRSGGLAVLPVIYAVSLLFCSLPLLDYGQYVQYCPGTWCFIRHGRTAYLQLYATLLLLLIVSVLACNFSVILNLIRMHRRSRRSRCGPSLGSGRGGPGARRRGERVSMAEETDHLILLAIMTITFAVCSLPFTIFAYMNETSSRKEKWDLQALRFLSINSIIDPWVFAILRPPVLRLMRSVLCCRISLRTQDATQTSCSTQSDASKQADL
NPY Y1 blocker = blocks the human neuropeptide Y Y1 receptor; AID 1040; inhibition, % at 3.6 µM; P25929; HEK293-CNG Y1 cells, membrane potential fluorescence; NPY at EC95, then isoproterenol; 200,000 compounds, 1% hits;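 active = inhibition above the campaign mean inhibition of all tested compounds plus 3 SD, cut at about 20% in these data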
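Assay system: HEK293 cells with Y1 receptor plus CNG channel | Probe or stimulus: NPY (25 nM), isoproterenol (1 µM), Ro 20-1724 (25 µM) | Timing: Compound incubation 1 h at room temperature, readout 45 min post-stimulation | Measured by: Membrane-potential fluorescent dye readout | Benchmarks: High control isoproterenol alone, low control NPY with isoproterenol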
NPY2 pot ag = human NPY-Y2 potentiation or agonism, primary screen; AID 1359; P49146; activation, % at 3.6 µM; 220,000 compounds, 0.45% hits; cells expressing NPY-Y2, potentiator/agonist read-out; in the data active = activation above about 27%;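 note: cells stimulated with NPY near EC25 plus isoproterenol at EC100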
NPY1 pot ag = potentiators or agonists of human neuropeptide Y receptor Y1; P25929; activation, % at 3.6 µM; 220,000 compounds, 0.37% hits; NPY-Y1 expressing cells, potentiator/agonist activation; in the data active = activation above about 33%, passing the limit was not always enough;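 note: cells stimulated with NPY at EC10 then isoproterenol at EC100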
NPY Y2 blocker = NPY-Y2 (human) receptor antagonism; NPY-Y2 expressing cells, antagonist mode; P49146; 140,000 compounds, 0.99% hits; inhibition, % at 2.7 µM
PGE2 EP2 inh = blocks the human prostaglandin E2 receptor EP2. C6 glioma cells expressing human EP2, cAMP TR-FRET; cells stimulated with saturating PGE2. 260,000 compounds, 0.52% hits. inhibition, % at 25 µM. P43116. AID 1422;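 active = percent inhibition above 40 after rounding to a whole number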;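 note: rat C6 glioma host cells with rolipram phosphodiesterase inhibitor present; the protocol text gives 20 µM as final concentration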
NPY-Y1 ant conf = confirmation of human neuropeptide Y receptor Y1 antagonists | shares compounds with NPY Y1 blocker | HEK293-CNG NPY-Y1, membrane potential fluorescence, cAMP; NPY challenge against isoproterenol-raised cAMP | inhibition, % at 3.6 µM | 1,200 compounds, 21% hits | AID 1254; in the data active = inhibition above about 20%
NPY2 antag ctr = human NPY-Y2 antagonism in NPY-Y1 counter-screen | shares compounds with NPY Y1 blocker | HEK293 NPY-Y2 CNG membrane potential fluorescence; cells given NPY, then isoproterenol | inhibition, % at 3.6 µM | 1,200 compounds, 28% hits
A number is an active result; – = inactive; · = no result shown; ! = not active in a repeat. Cut-off read from the data, not from the text of the source, unless noted: active = inhibition above about 17%; inactive = the rest.

SMILES	EP2 modulator	NPY Y1 blocker	NPY2 pot ag	NPY1 pot ag	NPY Y2 blocker	PGE2 EP2 inh	NPY-Y1 ant conf	NPY2 antag ctr
CCc1ccc2nc3sc(C(=O)Nc4ccc(OC)cc4OC)c(N)c3cc2c1	–	·	·	·	·	–	·	·
Brc1ccc(C2=Nn3c(nnc3-c3n[nH]c4c3CCC4)SC2)cc1	–	22	–	–	–	–	–	20
Cc1ccc(S(=O)(=O)Nc2cc(C)nn2-c2ccccc2)cc1	–	33.0	–	–	–	–	–	–
CN(C)CCOC(c1ccccc1)c1ccccc1 (tested in a mixture with another compound)	–	–	–	–	–	–	·	·
Cc1cc(C)nc(SCc2nnc(SCC(=O)N3CCCCC3)n2C)n1	–	·	·	·	·	–	·	·
CCN1/C(=C\c2ccc3cccc(C)c3[n+]2C)C=Cc2cc(C)ccc21	–	·	·	·	·	–	·	·
Cc1cc(C(=O)CSc2nc3ccccc3[nH]2)c(C)n1CC1CCCO1 (centres undefined)	–	25.5	–	–	–	–	42.2	–
O=C1/C(=C/c2ccccn2)SC(=S)N1NS(=O)(=O)c1ccccc1	–	24	–	–	·	–	–	–
CCC(C)Sc1nc2c(c(=O)[nH]1)C(c1cccs1)C1=C(CCCC1=O)N2 (centres undefined)	–	22	–	–	·	–	–	–
CCc1cc2ccc(C)c(C)c2nc1SCC(=O)NCc1ccc2c(c1)OCO2	–	·	·	·	·	–	·	·
CN1CCc2c(n(CC(O)CNCc3ccccc3)c3ccccc23)C1=O (centres undefined)	–	22	–	–	·	–	–	–
Nc1c(C(=O)O)ccc2c1C(=O)c1ccccc1C2=O	–	–	–	–	·	–	·	·
c1ccc(COc2ccccc2CNC23CC4CC(CC(C4)C2)C3)cc1	–	158	–	–	·	–	110	70
Cc1cccc(NC(=O)NNC(=O)c2cc3ccccc3cc2O)c1C	–	24	–	–	·	–	–	–
CCCCN(c1ccc(C(=O)OC)cc1)S(=O)(=O)c1ccccc1	–	86.3	–	–	·	–	–	–
C/C=C(/C)C(=O)OC1c2c(ccc3ccc(=O)oc23)OC(C)(C)C1OC(=O)/C(C)=C\C (centres undefined)	–	22	–	–	·	–	–	31
Cc1nc(P(=O)(c2ccccc2)c2ccccc2)c(N2CCOCC2)o1	–	–	–	–	–	–	·	·
Cc1ccc(NC2=C(Cl)C(=O)c3ccccc3C2=O)cc1	–	–	–	–	–	–	·	·
CSCCC(C(=O)O)N1C(=O)/C(=C2/C(=O)N(C(C)=O)c3ccccc32)SC1=S (centres undefined)	–	·	·	·	·	–	·	·
Cc1nc2cc(N3CCCCC3)c(NC(=O)c3cccnc3)cc2c(=O)n1Cc1ccccc1	–	23.0	–	–	–	–	–	–
CCC(=O)N1CCCc2cc(C(O)CN3CCC(O)(c4ccccc4C)CC3)ccc21 (centres undefined)	–	·	·	·	·	–	·	·
Cc1ccc2cc(CN(CCc3ccccc3)C(=O)C3CCCCC3)c(=O)[nH]c2c1	–	·	·	·	·	–	·	·
O=C(NC1CCCCC1)C(c1ccc2ncccc2c1)N(Cc1cccs1)C(=O)c1cccs1 (centres undefined)	–	32	–	–	–	–	–	–
CC[N+](C)(C)CCN(Cc1ccc(Cl)cc1)c1ccccn1	–	–	–	–	–	–	·	·
COc1ccc2[nH]c3c(Cl)ncnc3c2c1	–	–	–	–	–	–	·	·
COCC(=O)NCCNc1nc2ccc(C)cc2cc1C	–	–	–	–	–	–	·	·
CCOC(=O)c1c(-c2ccc(OC)cc2)csc1NC(=O)CC	–	·	·	·	·	–	·	·
O=C1N(Cc2cccc(Cl)c2)C[C@@H]2C[C@@H](c3ccsc3)N3CCC[C@@]123	–	29	–	–	·	–	–	–
Cc1cc(NC(=O)CSc2nc3ccccc3c(=O)n2C2CCCC2)no1	–	33	–	–	–	–	–	–
CCC(=O)c1ccc2c(c1)N(CCCN(C)C)c1ccccc1S2	–	·	·	·	·	–	·	·
